# In ChEMBL document CHEMBL4020823, “Highly Selective, Potent, and Oral mTOR Inhibitor for Treatment of Cancer as Autophagy Inducer” (J Med Chem, 2018):
# The source made the active and inactive calls. The rule behind the calls is not given here.
# What was measured:
# [1] = biological target: PI3-kinase p110-alpha/p85-alpha (Homo sapiens) (UniProt P27986+P42336); test: Inhibition of full length recombinant human PI3K p110alpha/p85alpha at 1 uM relative to control; type: protein-complex assay
# Outline: (§1)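 Eurofins KinaseProfiler panel with compound at a single 1 μM concentration. ATP at the Km of each kinase. Result is % inhibition, mean of two independent experiments.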
# [2] = biological target: PI3K p110 delta/p85 alpha (Mus musculus) (UniProt P26450+O35904); test: Inhibition of full length recombinant mouse PI3K p110delta/p85alpha at 1 uM relative to control; type: protein-complex assay; outline: as §1
# T47D [3] = test: Antitumor activity against human T47D cells xenografted in BALB/c nude mouse assessed as decrease in tumor growth at 60 mg/kg, po administered via gavage after 3 weeks relative to control; type: functional; conditions: 504 h, read-out: TGI
# Homo sapiens [4] = species on record: Homo sapiens; test: Inhibition of mTORC1 in human MDA-MB-231 cells assessed as reduction in 4E-BP1 phosphorylation at Ser65 residues at 0.25 to 0.5 uM by Western blot analysis; type: cell-based
# Outline: (§2)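 Cells treated with the indicated concentrations, then whole-cell lysates immunoblotted. mTORC1 activity read as S6 and 4E-BP1 phosphorylation; mTORC2 activity read as AKT Ser473 phosphorylation. Blocking in 5% skim milk, primary antibodies at 4 °C overnight, peroxidase-conjugated secondary, ECL detection.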
# MDA-MB-231 [5] = test: Cell cycle arrest in human MDA-MB-231 cells assessed as decrease in S-phase at 0.25 to 0.5 uM after 24 hrs by propidium iodide-staining based flow cytometric analysis; type: functional
# Outline: (§3)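 Cells were seeded at 5 × 10^5 cells/mL. At 24 h after plating they were treated with increasing concentrations for 24 h, washed in PBS, and fixed in ice-cold 70% ethanol for at least 24 h. They were stained with propidium iodide plus RNase A for 30 min at 37 °C and analysed by flow cytometry for phase distribution.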
# HeLa [6] = test: Inhibition of mTORC1 in human HeLa cells assessed as reduction in S6 phosphorylation at Ser 240/244 residues at 0.5 to 1 uM by Western blot analysis; type: cell-based; outline: as §2
# OVCAR-5 = test: Growth inhibition of human OVCAR5 cells after 72 hrs by CCK8 assay; type: functional, cell-based; conditions: OVCAR-5, 72 h
# Outline: (§4)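 Cells were seeded at 2000–3000 per well and grown 24 h in serum-containing medium. They were then exposed to serially diluted compound for 72 h at 37 °C, 5% CO2. CCK8 reagent was added for 1–4 h and absorbance read at 450 nm. Inhibition = (AC − AS)/(AC − Ab) × 100%. IC50 is the average of at least three independent determinations.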
# MDA-MB-231 [7] = test: Induction of autophagy in human MDA-MB-231 cells assessed as increase in LC3-2 puncta level after 48 hrs by immunofluorescence staining based microscopic analysis; type: functional, cell-based
# Outline: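 Cells seeded on glass coverslips in complete 1640 or DMEM and incubated with inhibitors at different concentrations for 48 h. Fixed in 4% paraformaldehyde, permeabilized with 0.15% Triton X-100, blocked in 4% BSA/PBS for 1 h at room temperature. Anti-LC3B (1:200) overnight, then FITC-conjugated secondary, DAPI nuclear stain. LC3B-II puncta viewed by fluorescence microscopy.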
# SiHa [8] = test: Cell cycle arrest in human SiHa cells assessed as accumulation at G0/G1 phase at 0.25 to 0.5 uM after 24 hrs by propidium iodide-staining based flow cytometric analysis; type: functional; outline: as §3
# MCF7 = test: Induction of autophagy in human MCF7 cells assessed as increase in LC3-2 puncta level after 48 hrs by immunofluorescence staining based microscopic analysis; type: functional, cell-based
# SiHa [9] = test: Growth inhibition of human SiHa cells after 72 hrs by CCK8 assay; type: functional, cell-based; outline: as §4
# Rattus norvegicus = test: Apparent volume of distribution at steady state in Sprague-Dawley rat at 20 mg/kg, po administered as single dose by HPLC analysis; type: ADME, organism-based; conditions: in vivo
# Outline: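 Rats fasted overnight, then given one 20 mg/kg dose either iv or po. Blood was collected and centrifuged at once to obtain plasma. Plasma drug levels were measured by HPLC, and PK parameters were derived from the concentration-time data.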
# [10] = Protein binding in human plasma at 4 uM after 4 hrs by equilibrium dialysis method; type: ADME, cell-free; conditions: read-out: PPB (converted)
# Outline: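 Plasma protein binding measured in rabbit and human plasma with compound at 4 μM over a 4 h period; result given as percent bound.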
# Homo sapiens [11] = species on record: Homo sapiens; test: Inhibition of mTORC1 in human SiHa cells assessed as reduction in S6 phosphorylation at Ser 240/244 residues at 0.25 to 0.5 uM by Western blot analysis; type: cell-based; outline: as §2
# T47D [12] = test: Cell cycle arrest in human T47D cells assessed as accumulation at G0/G1 phase at 0.25 to 0.5 uM after 24 hrs by propidium iodide-staining based flow cytometric analysis; type: functional; outline: as §3
# Homo sapiens [13] = species on record: Homo sapiens; test: Inhibition of full length recombinant human PI3K p110alpha/p65alpha at 1 uM relative to control; outline: as §1
# [14] = Oral bioavailability in Sprague-Dawley rat at 20 mg/kg administered as single dose by HPLC analysis; type: ADME, organism-based; conditions: in vivo
# Outline: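 Rats fasted overnight, then given a single 20 mg/kg dose either iv or po. Blood collected and centrifuged immediately to obtain plasma. Plasma drug levels measured by HPLC, and pharmacokinetic parameters derived from both routes.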
# Mus musculus = test: Down regulation of 4E-BP1 phosphorylation at Ser65 residues in human T47D cells xenografted in BALB/c nude mouse administered via oral gavage after 3 weeks by hematoxylin and eosine staining based light microscopic assay; type: functional, cell-based
# Outline: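 Tumours from the oral 3-week T-47D xenograft study were formalin-fixed, paraffin-embedded and cut into 5 μm sections. Sections were deparaffinized, rehydrated and incubated overnight at 4 °C with phospho-specific primary antibody at 1:100. Biotin secondary was applied for 1 h at room temperature, then ABC-peroxidase/DAB with hematoxylin counterstain. Sections were viewed by light microscopy.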
# [15] = system: PI3-kinase p110-alpha/p85-alpha (Homo sapiens), P27986+P42336 [E545K]; test: Inhibition of full length recombinant human p85alpha/PI3K p110alpha E545K mutant at 1 uM relative to control; outline: as §1
# HeLa [16] = test: Cell cycle arrest in human HeLa cells assessed as accumulation at G0/G1 phase at 0.5 to 1 uM after 24 hrs by propidium iodide-staining based flow cytometric analysis; type: functional; outline: as §3
# Homo sapiens [17] = species on record: Homo sapiens; test: Inhibition of mTORC1 in human MCF7 cells assessed as reduction in 4E-BP1 phosphorylation at Thr37/46 residues at 0.25 to 0.5 uM by Western blot analysis; type: cell-based; outline: as §2
# T47D [18] = test: Growth inhibition of human T47D cells after 72 hrs by CCK8 assay; type: functional, cell-based; outline: as §4
# Homo sapiens [19] = species on record: Homo sapiens; test: Inhibition of mTORC1 in human T47D cells assessed as reduction in S6 phosphorylation at Ser 240/244 residues at 0.25 to 0.5 uM by Western blot analysis; type: cell-based; outline: as §2
# MDA-MB-231 [20] = test: Growth inhibition of human MDA-MB-231 cells after 72 hrs by CCK8 assay; type: functional, cell-based; conditions: MDA-MB-231, 72 h; outline: as §4
structure (smiles),measurement,setting,value
N#CCN1CCC(n2c(=O)cnc3cnc4ccc(-c5ccc(N)nc5)cc4c32)CC1,inhibition,[1],10%
same,inhibition,[2],4%
same,inhibition in vivo at 60 mg/kg,T47D [3],83.7%
same,inhibition,Homo sapiens [4],Active
same,Activity,MDA-MB-231 [5],Active
same,inhibition,HeLa [6],Active
same,IC50,OVCAR-5,2830 nM
same,Activity,MDA-MB-231 [7],Dose-dependent effect
same,Activity,SiHa [8],Active
same,Activity,MCF7,Dose-dependent effect
same,IC50,SiHa [9],110 nM
same,Vdss(app),Rattus norvegicus,21.79 L/kg
same,"fraction unbound at 4 h, 4 µM",[10],0.36
same,inhibition,Homo sapiens [11],Active
same,Activity,T47D [12],Active
same,inhibition,Homo sapiens [13],5%
same,bioavailability,[14],43.5%
same,Activity,Mus musculus,Dose-dependent effect
same,inhibition,[15],13%
same,Activity,HeLa [16],Active
same,inhibition,Homo sapiens [17],Active
same,IC50,T47D [18],205 nM
same,inhibition,Homo sapiens [19],Active
same,IC50,MDA-MB-231 [20],100 nM
